# Biological target: T1, Fe(3+)-Zn(2+) purple acid phosphatase (Phaseolus vulgaris, UniProt P80366)
# T1 sequence (P80366 whole entry): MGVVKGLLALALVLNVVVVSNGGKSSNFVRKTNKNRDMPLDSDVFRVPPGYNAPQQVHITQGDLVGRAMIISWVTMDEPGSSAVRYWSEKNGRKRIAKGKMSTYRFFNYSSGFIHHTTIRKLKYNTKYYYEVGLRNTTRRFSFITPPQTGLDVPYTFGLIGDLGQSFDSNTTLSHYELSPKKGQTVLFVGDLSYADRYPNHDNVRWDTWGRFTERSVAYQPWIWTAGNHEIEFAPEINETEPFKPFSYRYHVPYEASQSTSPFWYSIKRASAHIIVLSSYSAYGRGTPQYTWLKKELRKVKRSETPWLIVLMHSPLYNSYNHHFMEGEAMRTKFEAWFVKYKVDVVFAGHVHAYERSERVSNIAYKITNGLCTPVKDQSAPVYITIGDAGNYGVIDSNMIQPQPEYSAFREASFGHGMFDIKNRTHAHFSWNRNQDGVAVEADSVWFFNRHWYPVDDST
# Assay: Inhibition of red kidney bean PAP at pH 6.2
# Outline: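 Each enzyme was run at its own pH optimum: red kidney bean PAP at pH 6.2 and pig PAP at pH 4.9. IC50 values were determined experimentally. Separate inhibition constants were derived for binding to the free enzyme and to the enzyme–substrate complex.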
row,Ki,SMILES
1,4 µM,CCCCCCCCCCOC(c1cccc2ccccc12)P(=O)(O)O (racemic) [(+/-)-decyloxy(naphthalen-1-yl)methylphosphonic acid]
2,1470 µM,CCCCCCOC(c1cccc2ccccc12)P(=O)(O)O (racemic) [(+/-)-hexyloxy(naphthalen-1-yl)methylphosphonic acid]
3,50 µM,CCCCCCCCOC(c1cccc2ccccc12)P(=O)(O)O (racemic) [(+/-)-naphthalen-1-yl(octyloxy)methylphosphonic acid]
